Source: PubChem
In the library only some 2.1% were active in any assay of this set; here they are far more common.
PAX8 inh HTS: PAX8 transcriptional activity inhibition | RMG-I TPO-luciferase reporter, SteadyGlo, 24 h | inhibition, % at 12.6 µM | 360,000 tested, 1.2% active | AID 652154;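 active = mean replicate inhibition at least 60% with every replicate also reaching 60%; inconclusive = only one of the two criteria is met; inactive = mean below 60% and not all replicates reaching 60%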;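 also: luciferase light reporting Pax8 driven TPO promoter activity; plate controls were median of neutral control wells for no effect and mitoxantrone controls for full effect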
Shn3 inh set2: Schnurri-3 reporter inhibition in Clone20 osteoblasts. Clone20 osteoblast Shn3 3'UTR firefly luciferase, 24 h. inhibition, % at 12.5 µM. 360,000 tested, 0.52% active. AID 588674;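 active = mean inhibition of at least 75% with every replicate also reaching 75%; inconclusive = mean inhibition at least 75% but some replicate below; inactive = mean inhibition below 75%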;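 also: 0% = median of neutral control wells and 100% = pilot-screen positive control compound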
aSyn UTR inh: MLPCN primary screen, SNCA 5' untranslated region; alpha-synuclein 5'UTR reporter, inhibitor activity; inhibition, % (tested at 7.5 µM); 300,000 tested, 0.82% active; in the data active = inhibition above about 60%; inconclusive = no clear call, values can overlap the other calls;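 also: H4 neuroglioblastoma cells stably carrying SNCA 5'UTR luciferase fusion; 0% = DMSO wells and 100% = positive control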
LMP1 NFkB inh: Epstein-Barr LMP1 NF-kappaB reporter inhibition; inhibition, % at 12.5 µM; LMP1-induced NF-kappaB luciferase reporter cells, luminescence; 350,000 tested, 0.69% active; in the data active = inhibition above about 41%; inconclusive = no clear call, values can overlap the other calls;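 also: 0% = neutral control wells and 100% = reference inhibitor control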
EWS-Fli block: blocks EWS/Fli oncoprotein-driven transcription. 350,000 tested, 0.67% active. inhibition, % at 12.6 µM. AID 651661. A673 NR0B1-luciferase reporter, viability-normalised;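 active = mean inhibition of at least 50% after viability correction, with every replicate also passing that limit; inconclusive = mean reaches 50% but only one of two replicates passes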;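 also: firefly luciferase signal divided by Alamar Blue viability fluorescence both relative to DMSO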
FN deposition inh: fibronectin deposition inhibition; inhibition, % at 12.6 µM; AID 743247; 350,000 tested, 0.086% active; AH1F fibroblasts, Alexa488-fibronectin deposition fluorescence, overnight;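 active = mean inhibition across replicates of 30% or more, regardless of how many single replicates reach that level; inconclusive = mean under 30% yet at least half of replicates reach 30%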;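 also: positive control wells lacked labelled fibronectin entirely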
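Schedule: 1 h cell adhesion before compound, then overnight fibronectin incubation; test system: AH1F fibroblast monolayer depositing Alexa488-labelled fibronectin into matrix; quantity: 10000 AH1F cells per well; probe or stimulus: fluorescent fibronectin at 24 nM final; signal: fluorescence, ex 485 nm, em 525 nm; evaluation: percent inhibition as loss of matrix-bound fibronectin fluorescence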
Active calls of the source: *; ! = not active in a repeat.

Screening CC12CC[C@H]3[C@@H](CCC4(O)C[C@H](O)CCC34/C=N/NC(=O)c3ccccc3F)C1(O)CCC2C1=CC(=O)OC1 (stereo partly specified) returned PAX8 inh HTS -19, aSyn UTR inh 64*, LMP1 NFkB inh 2, EWS-Fli block -2 and FN deposition inh -9.
`N=c1c2c(n(Cc3ccc(Cl)cc3Cl)c3c1CCC3)CCCC2` gave Shn3 inh set2 86*, aSyn UTR inh 8 and LMP1 NFkB inh 37.
`FC(F)(F)CN1C[C@@H]2N[C@H](C1)C2c1ccc(Br)cc1` (stereo partly specified) gave FN deposition inh 14.
`CC(=O)Nc1ccc(OC(=O)N2CCCCC2)cc1` gave Shn3 inh set2 9, aSyn UTR inh 69*, LMP1 NFkB inh 3 and FN deposition inh 8.
Screening CC(=O)OC(C)(C)/C=C/C(=O)[C@](C)(O)[C@H]1[C@H](O)C[C@@]2(C)[C@@H]3CC=C4[C@H](C[C@H](O)C(=O)C4(C)C)[C@]3(C)C(=O)C[C@]12C returned Shn3 inh set2 98* and LMP1 NFkB inh 51*.
`Nc1ncnc2c1ccn2[C@@H]1O[C@H](CO)[C@@H](O)[C@H]1O` gave Shn3 inh set2 96*, aSyn UTR inh 107*, LMP1 NFkB inh 92* and EWS-Fli block 56*.
`N#Cc1cccc(-c2ccc([C@H]3[C@H](CO)N4CCCCN(C(=O)Cc5ccccc5)C[C@@H]34)cc2)c1` gave PAX8 inh HTS -3 and EWS-Fli block 12.
For CC[C@@]1(O)C(=O)OCc2c1cc1n(c2=O)Cc2cc3c(NC(=O)CN)cccc3nc2-1 the results were PAX8 inh HTS 99*, Shn3 inh set2 27, aSyn UTR inh 71*, LMP1 NFkB inh 77*, EWS-Fli block 56* and FN deposition inh -15.
Screening Cc1ccc(OC(=O)N(C)C[C@H]2OCc3ccccc3-c3c(n(C)c4ccccc34)C(=O)N([C@H](C)CO)C[C@@H]2C)cc1 returned PAX8 inh HTS 46, EWS-Fli block 3 and FN deposition inh 4.
For C=CCN1CC[C@]23c4c5ccc(O)c4OC2[C@H](O)CC[C@@]3(O)[C@H]1C5 (stereo partly specified) the results were Shn3 inh set2 7, LMP1 NFkB inh 8 and EWS-Fli block 1.
`Fc1ccc(CN2CC3NC(C2)C3c2ccc(Br)cc2)cc1` (stereo unspecified) gave FN deposition inh -11.
Screening O=C([O-])c1ccc(-[n+]2c(-c3ccccc3)cc(-c3ccccc3)cc2-c2ccccc2)cc1 returned PAX8 inh HTS -1, Shn3 inh set2 1, aSyn UTR inh 20, LMP1 NFkB inh 1, EWS-Fli block 9 and FN deposition inh 2.
`C=CCn1c(O)c(/C=C2/C=CC=N2)c(=O)[nH]c1=O` gave PAX8 inh HTS -5, Shn3 inh set2 0, aSyn UTR inh 0, LMP1 NFkB inh -1, EWS-Fli block -9 and FN deposition inh -14.
C[C@@H]1C[C@@H]([C@H](O)CC2CC(=O)NC(=O)C2)C(=O)[C@@H](C)C1 was read as Shn3 inh set2 92*, LMP1 NFkB inh 79* and EWS-Fli block 42.
For CCC(=O)N1[C@@H]2c3ccc(-c4cccc(F)c4)c(=O)n3C[C@H]1[C@H](CO)[C@H]2C(=O)OC the results were PAX8 inh HTS -2 and EWS-Fli block 4.
For Cc1cccc(Cn2cc(C=O)c3ccccc32)c1 the results were PAX8 inh HTS 21, Shn3 inh set2 33, aSyn UTR inh 68*, LMP1 NFkB inh 51*, EWS-Fli block 15 and FN deposition inh -1.
`CN(C)c1ccc(/C=C/c2cc[n+](C)c3ccccc23)cc1` gave PAX8 inh HTS 95*, Shn3 inh set2 81, LMP1 NFkB inh 42*!, EWS-Fli block 4 and FN deposition inh 0.
For CCCCCCC[n+]1ccc(-c2cc[n+](CCCCCCC)cc2)cc1 the results were PAX8 inh HTS 86*, Shn3 inh set2 76, aSyn UTR inh 92*, LMP1 NFkB inh 2, EWS-Fli block 3 and FN deposition inh -5.
Screening O=C(Cc1ccccn1)N1CCCCN2[C@H](CO)[C@H](c3ccc(C#Cc4ccccc4)cc3)[C@@H]2C1 returned PAX8 inh HTS 4 and EWS-Fli block -12.
For CC(=O)OC1(C)CC(C)C(=O)C(C(O)CC2CC(=O)NC(=O)C2)C1 (stereo unspecified) the results were Shn3 inh set2 95*, LMP1 NFkB inh 89* and EWS-Fli block 43.
Screening CC1=CC2/C=C(\C)CCC(O)C(O)/C=C/C(=O)C23C(=O)NC(CC(C)C)C3C1C (stereo unspecified) returned Shn3 inh set2 99*, aSyn UTR inh 56 and LMP1 NFkB inh 13.
Screening CCCCCCCSc1cc(OC)c(CCNC)cc1OC returned Shn3 inh set2 94*, aSyn UTR inh 121* and LMP1 NFkB inh -66.
For COC12C(COC(N)=O)C3=C(C(=O)C(C)=C(N)C3=O)N1CC1C2N1C (stereo unspecified) the results were Shn3 inh set2 28, aSyn UTR inh -3, LMP1 NFkB inh 63* and EWS-Fli block 24.
Screening COC(=O)[C@H]1[C@H](CO)[C@H]2Cn3c(cccc3=O)[C@@H]1N2Cc1nccs1 returned PAX8 inh HTS -1 and EWS-Fli block 2.
COc1cccc(-c2ccc3n(c2=O)C[C@H]2[C@H](CO)[C@@H](C(=O)O)[C@@H]3N2Cc2ccccc2F)c1 was read as PAX8 inh HTS -7 and EWS-Fli block -2.
Screening CN(C)c1ccc(/C=C/C=C/c2sc3ccccc3[n+]2C)cc1 returned PAX8 inh HTS 84*, aSyn UTR inh inconclusive, LMP1 NFkB inh 21, EWS-Fli block 48 and FN deposition inh -13.
Screening COc1cc(C(=O)N/N=C/C23CC[C@@H](O)CC2(O)CC[C@@H]2[C@@H]3CCC3(C)C(C4=CC(=O)OC4)CCC23O)ccc1O (stereo partly specified) returned PAX8 inh HTS -14, Shn3 inh set2 1, aSyn UTR inh 35, LMP1 NFkB inh -15, EWS-Fli block -1 and FN deposition inh -8.
COC(=O)C1=C(c2cc3ccccc3o2)C[C@@H]2CC[C@H]1N2C(=O)N1CCCCC1 was read as PAX8 inh HTS 29, Shn3 inh set2 36, aSyn UTR inh 66*, LMP1 NFkB inh 14, EWS-Fli block 58* and FN deposition inh -14.
For O=C(c1ccc(CNS(=O)(=O)c2ccccc2)cc1)N1CCC2(CC1)OCCO2 the results were Shn3 inh set2 8 and LMP1 NFkB inh -3.
